Among the data in ChEMBL document CHEMBL1121731, “Synthesis and neuroleptic activity of benzamides. Cis-N-(1-benzyl-2-methylpyrrolidin-3-yl)-5-chloro-2-methoxy-4-(methylamino)benzamide and related compounds” (1981) are ED50 and Ratio values, retold here.

What all share (assay type): functional
Assay [1] concerns Rattus norvegicus. Briefly: Subcutaneous dose to inhibit apomorphine-induced stereotyped behavior in 50% of rats. The gist of the method:
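Test drugs given subcutaneously to rats; 30 min later apomorphine 1.25 mg/kg i.v. Inhibition scored positive unless both gnawing and licking were seen during 20 min after apomorphine. ED50 estimated by Litchfield–Wilcoxon or graphical method, 6–12 rats per dose.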

The species named for assay [2] is Rattus norvegicus. Briefly: Effective dose to induce catalepsy in 50% of the rats.
The species named for assay [3] is Rattus norvegicus. Put plainly: The inhibitory effect on the continuous avoidance was expressed as the dose to increase the number of electroshocks by 60% of the rats. The procedure, abridged:
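Modified Sidman continuous avoidance schedule in rats; shock-shock interval 5 s, response-shock interval 25 s; only rats receiving fewer than 19 shocks/h used. Drugs given subcutaneously; effect expressed as dose raising electroshocks by 60 (1 shock/min) between 1 and 2 h post-dose.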

A short description of assay [4]: Ratio of ED50 for inhibition of catalepsy induction to stereotypy induction.
The species named for assay [5] is Rattus norvegicus. Put plainly: Effective dose to induce catalepsy in 50% of the rats (95% confidence limits included in parentheses).
[6] abbreviates: Rattus norvegicus, sc, read-out: ED50.

Usually ED50 stands for the dose at which the effect has come halfway, by size or by number of responders. Consider `CCN(CCNC(=O)c1cc(Cl)c(N)cc1OC)Cc1ccccc1`, for which, in the assay on Rattus norvegicus [1] (setting [6]), the ED50 was 0.31 mg/kg. Turning to `CNc1cc(OC)c(C(=O)NCCN(C)Cc2ccccc2)cc1Cl.Cl`, the ED50 in the assay filed under Rattus norvegicus [2] came out at 16.5 mg/kg; in the assay listed under Rattus norvegicus [3] it was 0.041 mg/kg; in the assay on Rattus norvegicus [1] (setting [6]), 0.21 mg/kg. In assay [4], the Ratio is 79. Take `CNc1cc(OC)c(C(=O)NC2CCN(Cc3ccccc3)C2C)cc1Cl` (cis isomer) [NEMONAPRIDE]: the ED50 worked out at 0.5 mg/kg in the assay listed under Rattus norvegicus [5], 0.0034 mg/kg in the assay filed under Rattus norvegicus [3] and 0.0076 mg/kg in the assay on Rattus norvegicus [1].

`CCN1C(CNC(=O)c2cc(Cl)c(NC)cc2OC)CCC1c1ccccc1` (configuration not stated): the ED50 in the assay with Rattus norvegicus [1] (setting [6]) was greater than 30 mg/kg. For the compound `CCN(CCNC(=O)c1cc(Cl)c(N)cc1OC)Cc1ccc(Cl)cc1Cl`, the ED50 with Rattus norvegicus [1] (setting [6]) amounted to 10 mg/kg.

As to `COc1cc(N)c(Cl)cc1C(=O)NC1CCN(C2CCCCC2)C1` (configuration not stated), the ED50 in the assay on Rattus norvegicus [1] (setting [6]) stood at 1.8 mg/kg. Still for that read-out and setting: under `CCN(CCNC(=O)c1cc(Cl)c(N)cc1OC)Cc1ccc(F)cc1` stands 0.2 mg/kg; under `COc1ccc(Cl)cc1C(=O)NCCN(C)Cc1ccccc1.Cl`, 3 mg/kg. Still for that read-out and setting: under `CCNCCNC(=O)c1cc(Cl)c(N)cc1OC` [MONODEETHYLATED-MCP] stands greater than 30 mg/kg; under `CCN1CCCC1CNC(=O)c1cc(S(=O)(=O)CC)ccc1OC` (configuration not stated) [SULTOPRIDE], 18 mg/kg. On the same count and under the same terms, in the case of `CNc1cc(OC)c(C(=O)NCC2CCCN2Cc2ccccc2)cc1Cl.Cl` (configuration not stated) it was 0.94 mg/kg. Regarding `CNc1cc(OC)c(C(=O)NC2CCN(Cc3ccccc3)C2)cc1Cl` (configuration not stated), the ED50 came out at 1.6 mg/kg in the assay listed under Rattus norvegicus [2], 0.008 mg/kg in the assay filed under Rattus norvegicus [3] and 0.016 mg/kg in the assay with Rattus norvegicus [1] (setting [6]). Moreover, the Ratio in assay [4] was 100. `CCN(CCNC(=O)c1cc(Cl)c(N)cc1OC)Cc1ccccc1OC`: in the assay with Rattus norvegicus [1] (setting [6]), the ED50 turned out to be 10 mg/kg. Turning to `COc1cc(N(C)C)c(Cl)cc1C(=O)NC1CCN(C2CCCCC2)C1` (configuration not stated), in the assay with Rattus norvegicus [1] (setting [6]), the ED50 turned out to be 1 mg/kg. For `CNc1cc(OC)c(C(=O)NC2CCN(Cc3ccccc3)C2C)cc1Cl` (cis isomer), the Ratio in assay [4] was 66. Take `COc1cc(NC(C)=O)c(Cl)cc1C(=O)NC1CCN(Cc2ccccc2)C1` (configuration not stated): the ED50 in the assay with Rattus norvegicus [1] (setting [6]) was 1.8 mg/kg. Still for that read-out and setting: in the case of `COc1ccc(OC)c(C(=O)NCCN(C)Cc2ccccc2)c1.Cl` it was 3 mg/kg.

On to `CCN(CCNC(=O)c1cc(Cl)c(N)cc1OC)Cc1cccc(OC)c1`, for which the ED50 with Rattus norvegicus [1] (setting [6]) amounted to 1 mg/kg. Same read-out and setting: under `COc1cc(N)c(Cl)cc1C(=O)NCCN(C)CC1CCCCC1` stands 3 mg/kg. On the same count and under the same terms, in the case of `COc1cc(N)c(Cl)cc1C(=O)NCCN(Cc1ccccc1)Cc1ccccc1` it was greater than 30 mg/kg. Still for that read-out and setting: in the case of `COc1cc(N(C)C)c(Cl)cc1C(=O)NCC1CCCN1C1CCCCC1.O=C(O)C(=O)O` (configuration not stated) it was greater than 30 mg/kg.

In the case of `CCC1c2ccccc2CN1CNC(=O)c1cc(Cl)c(N)cc1OC` (configuration not stated), in the assay with Rattus norvegicus [1] (setting [6]), the ED50 was found to be 1 mg/kg. As to `CNc1cc(OC)c(C(=O)NCC2CCC(C)N2Cc2ccccc2)cc1Cl.Cl` (configuration not stated), the values for the ED50 in the assay filed under Rattus norvegicus [2], in the assay listed under Rattus norvegicus [3] and with Rattus norvegicus [1] (setting [6]) were 13.5 mg/kg, 0.11 mg/kg and 0.35 mg/kg, respectively. The Ratio in assay [4] is 39. For the compound `CCN1CCCC1CNC(=O)c1cc(Cl)c(N)cc1OC` (configuration not stated), the ED50 in the assay with Rattus norvegicus [1] (setting [6]) was greater than 30 mg/kg. As for `COc1cc(N2CCCC2)c(Cl)cc1C(=O)NC1CCN(Cc2ccccc2)C1` (configuration not stated), in the assay on Rattus norvegicus [1] (setting [6]), the ED50 came to 0.6 mg/kg.

As for `CCCNc1cc(OC)c(C(=O)NC2CCN(Cc3ccccc3)C2)cc1Cl` (configuration not stated), the ED50 in the assay with Rattus norvegicus [1] (setting [6]) was determined as 17 mg/kg. On the same count and under the same terms, in the case of `COc1cc(N)c(Cl)cc1C(=O)NCCN(Cc1ccccc1)C(C)(C)C` it was greater than 30 mg/kg. `CCN(CCNC(=O)c1cc(Cl)c(N)cc1OC)Cc1cccc(Cl)c1`: the ED50 with Rattus norvegicus [1] (setting [6]) was 0.58 mg/kg.

On to `COc1cc(N(C)C(C)=O)c(Cl)cc1C(=O)NC1CCN(Cc2ccccc2)C1` (configuration not stated), for which, in the assay with Rattus norvegicus [1] (setting [6]), the ED50 is greater than 30 mg/kg. Regarding `CCN(CC)CCNC(=O)c1cc(Cl)c(N)cc1OC` [METOCLOPRAMIDE], the ED50 in the assay filed under Rattus norvegicus [2] turned out to be 26 mg/kg; in the assay filed under Rattus norvegicus [3] it was 2.6 mg/kg; in the assay with Rattus norvegicus [1] (setting [6]) it was 3.1 mg/kg. Besides, the Ratio in assay [4] was 8.4.

For the compound `CCN1CCCC1CNC(=O)c1cc(S(N)(=O)=O)ccc1OC` (configuration not stated) [SULPIRIDE], the ED50 in the assay with Rattus norvegicus [1] (setting [6]) was greater than 100 mg/kg. `COc1ccc(S(N)(=O)=O)cc1C(=O)NCCN(C)Cc1ccccc1`: the ED50 with Rattus norvegicus [1] (setting [6]) is greater than 30 mg/kg. The same measure, in the same setting: in the case of `CCN(CCNC(=O)c1cc(Cl)c(N)cc1OC)Cc1ccccc1Cl` it was 10 mg/kg.

Take `COc1cc(N)c(Cl)cc1C(=O)NCC1CCC(C)N1Cc1ccccc1` (configuration not stated): the 50% effective dose (ED50) in the assay on Rattus norvegicus [1] (setting [6]) was 0.67 mg/kg. Same read-out and setting: under `COc1cc(C(=O)NCCN(C)Cc2ccccc2)cc(OC)c1OC` stands greater than 30 mg/kg; under `CCNS(=O)(=O)c1ccc(OC)c(C(=O)NCCN(C)Cc2ccccc2)c1`, greater than 30 mg/kg; under `CCN(CCNC(=O)c1cc(Cl)c(N)cc1OC)Cc1ccco1`, 3 mg/kg. Same read-out and setting: under `CCN1CCC(NC(=O)c2cc(Cl)c(NC)cc2OC)C1` (configuration not stated) stands 10 mg/kg.

With `COc1cc(N)c(Cl)cc1C(=O)NCC1CCCN1Cc1ccccc1` (configuration not stated), the ED50 with Rattus norvegicus [1] (setting [6]) was determined as 1.1 mg/kg. On the same count and under the same terms, under `CCCCN(CCNC(=O)c1cc(Cl)c(N)cc1OC)Cc1ccc(Cl)cc1` stands 20 mg/kg; under `COc1cc(N)c(Cl)cc1C(=O)NCCN(C)Cc1ccccc1`, 0.38 mg/kg. The same measure, in the same setting: under `CCNc1cc(OC)c(C(=O)NC2CCN(Cc3ccccc3)C2)cc1Cl` (configuration not stated) stands 0.1 mg/kg.

Consider `COc1cc(N(C)C)c(Cl)cc1C(=O)NC1CCN(Cc2ccccc2)C1` (configuration not stated), for which the ED50 with Rattus norvegicus [1] (setting [6]) came out at 0.12 mg/kg. The same measure, in the same setting: in the case of `COc1cc(N)c(Cl)cc1C(=O)NCCN(Cc1ccc(Cl)cc1)C(C)C` it was 3 mg/kg; in that of `COc1ccc(S(C)(=O)=O)cc1C(=O)NCCN(C)Cc1ccccc1`, 3 mg/kg. `COc1cc(N)c(Cl)cc1C(=O)NC1CCN(Cc2ccccc2)C1` (configuration not stated): in the assay with Rattus norvegicus [1] (setting [6]), the ED50 turned out to be 0.17 mg/kg.

Regarding `COc1cc(N)c(Cl)cc1C(=O)NCCN(C)Cc1ccccc1C(F)(F)F`, the ED50 in the assay with Rattus norvegicus [1] (setting [6]) came to 30 mg/kg. Same read-out and setting: in the case of `CCN(CCNC(=O)c1cc(Cl)c(N)cc1OC)Cc1ccccn1` it was 30 mg/kg. For the compound `CNc1cc(OC)c(C(=O)NC2CCN(Cc3ccccc3)C2C)cc1Cl` (trans isomer) [NEMONAPRIDE], the ED50 in the assay on Rattus norvegicus [1] amounted to 0.057 mg/kg. With `COc1cc(N)c(Cl)cc1C(=O)NCCN(C)Cc1ccccc1C`, the ED50 with Rattus norvegicus [1] (setting [6]) was determined as 2 mg/kg.

With `O=C(CCCN1CCC(O)(c2ccc(Cl)cc2)CC1)c1ccc(F)cc1` [HALOPERIDOL], the values for the ED50 in the assay filed under Rattus norvegicus [2], in the assay listed under Rattus norvegicus [3] and in the assay on Rattus norvegicus [1] (setting [6]) were 1 mg/kg, 0.021 mg/kg and 0.095 mg/kg, respectively. Besides, the Ratio in assay [4] was found to be 11. Turning to `CCN(CCNC(=O)c1cc(Cl)c(N)cc1OC)Cc1ccc(OC)cc1`, the ED50 with Rattus norvegicus [1] (setting [6]) was 0.2 mg/kg. On the same count and under the same terms, under `COc1cc(N)c(Cl)cc1C(=O)NCCN(C)C(C)c1ccccc1` (configuration not stated) stands 1 mg/kg; under `CN(CCNC(=O)c1ccc(F)cc1)Cc1ccccc1.Cl`, greater than 30 mg/kg. On the same count and under the same terms, under `COc1cc(N(C)C(=O)C(F)(F)F)c(Cl)cc1C(=O)NC1CCN(Cc2ccccc2)C1` (configuration not stated) stands 0.3 mg/kg; under `COc1cc(NCc2ccccc2)c(Cl)cc1C(=O)NC1CCN(Cc2ccccc2)C1` (configuration not stated), greater than 30 mg/kg; under `COc1cc(N(C)C)c(Cl)cc1C(=O)NCCN(C)Cc1ccccc1`, 0.54 mg/kg. On the same count and under the same terms, under `CCCN(CCNC(=O)c1cc(Cl)c(N)cc1OC)Cc1ccc(Cl)cc1` stands 3 mg/kg. Turning to `COc1cc(NC=O)c(Cl)cc1C(=O)NC1CCN(Cc2ccccc2)C1` (configuration not stated), the 50% effective dose (ED50) in the assay on Rattus norvegicus [1] (setting [6]) was found to be 0.6 mg/kg. Still for that read-out and setting: under `CCN(CCNC(=O)c1cc(Cl)c(N)cc1OC)Cc1ccc(Cl)cc1` stands 0.24 mg/kg.
